Laboratory results from ChEMBL document CHEMBL1799953, “Backbone cyclic peptide inhibitors of protein kinase B (PKB/Akt)” (J Med Chem, 2011).
*1 amine or outer side, *2 acyl side, *3 side chain or, on linkers, in order; H or OH if unused. Where a SMILES comes first, the peptide text is derived from it. Bridges are numbered along the chain shown (N, C = ends). [ ]: non-standard residue; d: D form. N(6-aminohexyl)Gly = O=C(CN(CCCCCCN[*:3])[*:1])[*:2]; NGly(3-aminopropyl) = O=C(CN(CCCN[*:3])[*:1])[*:2]; N(2-Aminoethyl)Gly = O=C(CN(CCN[*:3])[*:1])[*:2]; Gly(N-(CH2)6NH2) = NCCCCCCNCC(=O)O; Gly(N-2-aminoethyl) = NCCNCC(=O)O; Cha = N[C@@H](CC1CCCCC1)C(=O)O; Gly(N(CH2)3NH2) = NCCCNCC(=O)O; hLeu = CC(C)CC[C@H](N)C(=O)O; Nva = CCC[C@H](N)C(=O)O; Dap = NC[C@H](N)C(=O)O; CO = O=C([*:1])[*:2]; Nlys = NCCCCNCC(=O)O

The compounds below were run against T1, RAC-alpha serine/threonine-protein kinase (Homo sapiens, UniProt P31749) (assay: Inhibition of Akt using RPRTSSF peptide and [gamma32]ATP by cell-free radioactive assay).
In short: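 Same reaction: HisΔPHPKBEEEFlag (0.005 units), 50 mM Hepes pH 7.4, 0.1 mM EGTA, 0.1% 2-mercaptoethanol, 10 mM magnesium acetate, 3 μM RPRTSSF, 10 μM [γ32P]ATP. Peptide stock concentration determined by UV spectrophotometry; reference peptide run in every assay.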

T1 sequence (P31749 whole entry): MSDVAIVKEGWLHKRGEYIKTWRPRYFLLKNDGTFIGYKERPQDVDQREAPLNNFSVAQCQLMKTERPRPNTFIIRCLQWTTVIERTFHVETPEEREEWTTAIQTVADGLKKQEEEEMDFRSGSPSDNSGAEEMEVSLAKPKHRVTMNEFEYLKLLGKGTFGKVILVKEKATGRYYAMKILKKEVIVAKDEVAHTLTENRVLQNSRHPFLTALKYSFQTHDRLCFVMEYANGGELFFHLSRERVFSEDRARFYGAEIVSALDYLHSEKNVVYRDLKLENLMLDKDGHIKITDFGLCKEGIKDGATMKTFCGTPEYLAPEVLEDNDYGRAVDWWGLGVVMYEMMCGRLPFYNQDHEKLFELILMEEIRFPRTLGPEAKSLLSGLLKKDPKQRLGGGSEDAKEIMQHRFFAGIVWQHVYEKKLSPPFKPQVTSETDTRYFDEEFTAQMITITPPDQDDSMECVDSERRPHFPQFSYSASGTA

IC50 [nM] | Compound
860 | CCC[C@H](NC(=O)[C@H](CCCN=C(N)N)NC(=O)[C@H](CN)NC(=O)[C@@H](N)CCCN=C(N)N)C(=O)N[C@@H](Cc1ccc(O)cc1)C(=O)N[C@@H](CN)C(=O)N[C@@H](CCC(C)C)C(N)=O
950 | CCC[C@H](NC(=O)[C@H](CCCN=C(N)N)NC(=O)[C@H](CC1CCCCC1)NC(=O)[C@@H](N)CCCN=C(N)N)C(=O)N[C@@H](Cc1ccc(O)cc1)C(=O)N[C@@H](CN)C(=O)N[C@@H](CCC(C)C)C(N)=O (H-R[Cha]R[Nva]Y[Dap][hLeu]-NH2)
176 | CCC[C@H](NC(=O)[C@H](CCCN=C(N)N)NC(=O)CN(CCN)C(=O)[C@@H](N)CCCN=C(N)N)C(=O)N[C@@H](Cc1ccc(O)cc1)C(=O)N[C@@H](CN)C(=O)N[C@@H](CCC(C)C)C(=O)N(CCCCN)CC(N)=O (H-R[Gly(N-2-aminoethyl)]R[Nva]Y[Dap][hLeu][Nlys]-NH2)
220 | CCC[C@H](NC(=O)[C@H](CCCN=C(N)N)NC(=O)CN(CCCCN)C(=O)[C@@H](N)CCCN=C(N)N)C(=O)N[C@@H](Cc1ccc(O)cc1)C(=O)N[C@@H](CN)C(=O)N[C@@H](CCC(C)C)C(=O)N(CCN)CC(N)=O (H-R[Nlys]R[Nva]Y[Dap][hLeu][Gly(N-2-aminoethyl)]-NH2)
2150 | CCC[C@H](NC(=O)[C@H](CCCN=C(N)N)NC(=O)[C@H](CCCCN)NC(=O)[C@@H](N)CCCN=C(N)N)C(=O)N[C@@H](Cc1ccc(O)cc1)C(=O)N[C@@H](CN)C(=O)N[C@@H](CCC(C)C)C(N)=O

More lines, now with the values behind:

Compound | IC50 [nM]
CCC[C@H](NC(=O)[C@H](CCCN=C(N)N)NC(=O)CN(CCN)C(=O)[C@@H](N)CCCN=C(N)N)C(=O)N[C@@H](Cc1ccc(O)cc1)C(=O)N[C@@H](CN)C(=O)N[C@@H](CCC(C)C)C(=O)N(CCCN)CC(N)=O (H-R[Gly(N-2-aminoethyl)]R[Nva]Y[Dap][hLeu][Gly(N(CH2)3NH2)]-NH2) | 250
CCC[C@H](NC(=O)[C@H](CCCN=C(N)N)NC(=O)CN(CCCCCCN)C(=O)[C@@H](N)CCCN=C(N)N)C(=O)N[C@@H](Cc1ccc(O)cc1)C(=O)N[C@@H](CN)C(=O)N[C@@H](CCC(C)C)C(=O)N(CCN)CC(N)=O (H-R[Gly(N-(CH2)6NH2)]R[Nva]Y[Dap][hLeu][Gly(N-2-aminoethyl)]-NH2) | 320
CCC[C@H](NC(=O)[C@H](CCCN=C(N)N)NC(=O)CN(CCCCCCN)C(=O)[C@@H](N)CCCN=C(N)N)C(=O)N[C@@H](Cc1ccc(O)cc1)C(=O)N[C@@H](CN)C(=O)N[C@@H](CCC(C)C)C(=O)N(CCCCN)CC(N)=O (H-R[Gly(N-(CH2)6NH2)]R[Nva]Y[Dap][hLeu][Nlys]-NH2) | 160
CCC[C@H](NC(=O)[C@H](CCCN=C(N)N)NC(=O)CN(CCCN)C(=O)[C@@H](N)CCCN=C(N)N)C(=O)N[C@@H](Cc1ccc(O)cc1)C(=O)N[C@@H](CN)C(=O)N[C@@H](CCC(C)C)C(=O)N(CCN)CC(N)=O (H-R[Gly(N(CH2)3NH2)]R[Nva]Y[Dap][hLeu][Gly(N-2-aminoethyl)]-NH2) | 320
CCC[C@@H]1NC(=O)[C@H](CCCN=C(N)N)NC(=O)CN(C(=O)[C@@H](N)CCCN=C(N)N)CCNC(=O)NCCCCN(CC(N)=O)C(=O)[C@H](CCC(C)C)NC(=O)[C@H](CN)NC(=O)[C@H](Cc2ccc(O)cc2)NC1=O (H-R[N(2-Aminoethyl)Gly]R[Nva]Y[Dap][hLeu][Nlys]-NH2; linker 2-8 via CO) | 282
CCC[C@@H]1NC(=O)[C@H](CCCN=C(N)N)NC(=O)CN(C(=O)[C@@H](N)CCCN=C(N)N)CCCCCCNC(=O)NCCCCN(CC(N)=O)C(=O)[C@H](CCC(C)C)NC(=O)[C@H](CN)NC(=O)[C@H](Cc2ccc(O)cc2)NC1=O (H-R[N(6-aminohexyl)Gly]R[Nva]Y[Dap][hLeu][Nlys]-NH2; linker 2-8 via CO) | 280
CCC[C@@H]1NC(=O)[C@H](CCCN=C(N)N)NC(=O)CN(C(=O)[C@@H](N)CCCN=C(N)N)CCCNC(=O)NCCCN(CC(N)=O)C(=O)[C@H](CCC(C)C)NC(=O)[C@H](CN)NC(=O)[C@H](Cc2ccc(O)cc2)NC1=O (H-R[NGly(3-aminopropyl)]R[Nva]Y[Dap][hLeu][NGly(3-aminopropyl)]-NH2; linker 2-8 via CO) | 590

What follows are compounds tested against T1, RAC-alpha serine/threonine-protein kinase (assay: Inhibition of Akt using RPRTSSF peptide and [gamma32]ATP at 0.625 uM by cell-free radioactive assay relative to control).

inhibition [%] | Compound
51 | CCC[C@H](NC(=O)[C@H](CCCNC(=N)N)NC(=O)CN(CCCN)C(=O)[C@@H](N)CCCNC(=N)N)C(=O)N[C@@H](Cc1ccc(O)cc1)C(=O)N[C@@H](CN)C(=O)N[C@@H](CCC(C)C)C(=O)N(CCCCCCN)CC(N)=O (H-R[Gly(N(CH2)3NH2)]R[Nva]Y[Dap][hLeu][Gly(N-(CH2)6NH2)]-NH2)
76 | CCC[C@H](NC(=O)[C@H](CCCNC(=N)N)NC(=O)CN(CCCN)C(=O)[C@@H](N)CCCNC(=N)N)C(=O)N[C@@H](Cc1ccc(O)cc1)C(=O)N[C@@H](CN)C(=O)N[C@@H](CCC(C)C)C(=O)N(CCN)CC(N)=O (H-R[Gly(N(CH2)3NH2)]R[Nva]Y[Dap][hLeu][Gly(N-2-aminoethyl)]-NH2)
